Results reported in PubChem BioAssay AID720661 (The Scripps Research Institute Molecular Screening Center, 2013).
Active and inactive are the calls of the source.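 How the source made its calls: active means EC50 of 10 µM or lower; inactive means EC50 above 10 µM.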

Each molecule was assayed on 293 cells GAL4-VP16 luciferase reporter, luminescence (assay: GAL4-VP16 luciferase reporter activators, dose response, counter-screen for BRM (SMARCA2) activator project, cell-based, luminescence, late stage (AID 720661)).
Summary of the method: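 Material: 293 cells carrying GAL4-VP16 and pGL4.31 reporter; Quantity: 2,500 cells/well; Measured by: One-Glo luminescence; Read-out: EC50 from sigmoidal fit of % activation; Incubation: 24 h compound treatment, 37 °C.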
`Oc1ccccc1OCc1nc2ccccc2s1` was tested, and the EC50 was > 91.2 µM (inactive). With `COc1ccc(-c2nc(C#N)c(NC3CC3)o2)cc1` the EC50 was > 91.2 µM (inactive). `Clc1ccc(Cc2nc(-c3ccccc3)cs2)cc1` was tested, and the EC50 was > 91.2 µM (inactive). In the case of `Cc1nc(NC(=O)c2cccc(Br)c2)sc1C`, the EC50 is reported as > 91.2 µM (inactive). For `Cc1ccc(Nc2nc(-c3ccccc3)c(C)s2)cc1`, the EC50 was > 91.2 µM (inactive). For `O=C(NCC1(c2nc(-c3ccccc3)cs2)CCOCC1)c1cccc(-c2noc(C(F)(F)F)n2)c1`, the EC50 was > 91.2 µM (inactive). With `Cc1cc(C)c2nc(NC(=O)C(C)C)sc2c1` the EC50 was > 91.2 µM (inactive).
